The results in this text go back to ChEMBL document CHEMBL1124783, “Synthesis and structure-activity relationships of 6-substituted 2',3'-dideoxypurine nucleosides as potential anti-human immunodeficiency virus agents” (J Med Chem, 1990).

The nature of assay [1]: The antiviral activity against HIV-1 in human peripheral blood mononuclear (PBM) cells expressed as inhibitory concentration. Format: functional. In a few lines:
(§1)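 PHA-stimulated human PBM cells infected with HIV-1 strain LAV-1 (about 63 000 dpm RT activity per 10^7 cells/10 mL medium), then drug added to duplicate or triplicate cultures. Incubated at 37 °C in 5% CO2 for 6 days. Supernatant RT activity measured on pelleted virus with (rA)n·(dT)12-18 template-primer, expressed as dpm/mL. EC50 taken from median-effect plot of dose-effect data.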

Assay [2] can be described thus: The antiviral activity against HIV-1 in human peripheral blood mononuclear (PBM) cells expressed as median effective concentration. Format: functional. As to conditions: read-out: ED50 (the source's name). In outline: as §1

Take `Nc1nc(O)c2ncn([C@H]3CC[C@@H](CO)O3)c2n1`: the IC50 – broadly, the concentration that gives 50% inhibition – in assay [1] is > 100 µM. The EC50 in assay [2] worked out at 0.88 µM.

As for `CN(C)c1ncnc2c1ncn2C1CCC(CO)O1` (centres undefined), the IC50 in assay [1] is > 100 µM. Further, the EC50 in assay [2] was 2.3 µM.

Take `OCC1CCC(n2cnc3c(S)ncnc32)O1` (centres undefined): in assay [1], the IC50 is > 100 µM. In assay [2], the EC50 worked out at 53.9 µM.

With `O=c1[nH]cnc2c1ncn2[C@H]1CC[C@@H](CO)O1` [DIDANOSINE], the concentration for half-maximal inhibition (IC50) in assay [1] was > 100 µM. Also, the EC50 in assay [2] came to 5.5 µM.

For the molecule `CNc1ncnc2c1ncn2C1CCC(CO)O1` (centres undefined), the IC50 in assay [1] was > 100 µM. Further, the EC50 in assay [2] turned out to be 0.26 µM.

For the molecule `OC[C@@H]1CC[C@H](n2cnc3cncnc32)O1`, in assay [1], the half-inhibitory concentration (IC50) is > 100 µM. Further, the EC50 in assay [2] was > 100 µM.

Consider `OCC1CCC(n2cnc3c(NCc4ccccc4)ncnc32)O1` (centres undefined), for which the IC50 in assay [1] was 10 µM. In assay [2], the EC50 was > 100 µM.

Regarding `OC[C@@H]1CC[C@H](n2cnc3c(Cl)ncnc32)O1`, the concentration for half-maximal inhibition (IC50) in assay [1] was > 100 µM. In addition, the EC50 in assay [2] was found to be 2.1 µM.

Consider `CNc1ncnc2c1ncn2C1OC(CO)CC1F` (centres undefined), for which the IC50 in assay [1] is > 100 µM. Moreover, the EC50 in assay [2] turned out to be 4.3 µM.

With `CSc1ncnc2c1ncn2C1CCC(CO)O1` (centres undefined), in assay [1], the IC50 is > 100 µM. In addition, the EC50 in assay [2] came to 3.6 µM.

Consider `CCNc1ncnc2c1ncn2C1CCC(CO)O1` (centres undefined), for which, in assay [1], the half-maximal inhibitory concentration (IC50) is > 100 µM. Moreover, the EC50 in assay [2] came out at 5.2 µM.

For `Nc1ncnc2c1ncn2[C@H]1CC[C@@H](CO)O1`, the 50% inhibitory concentration (IC50) in assay [1] was > 100 µM. The EC50 in assay [2] was 0.62 µM.
